In publication PMC3949125 (Proteins, 2013):

Columns and labels:
[1] = biological target: human BCL2 (residues 1–218) (Homo sapiens, UniProt P10415); test: Isothermal titration calorimetry of BECN1 BH3D-derived peptides binding to BCL2; conditions: ITC, 25°C, pH 7.5
How it was run: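 Soluble human BCL2 (1–218, C-terminal transmembrane helix removed) and synthetic BH3D-derived peptides (HPLC-purified >95%, mass confirmed by electrospray MS) were co-dialysed against 50 mM HEPES pH 7.5, 150 mM NaCl, 2 mM β-mercaptoethanol. BCL2 sat in the cell and peptide was titrated in at 25°C over 25 injections. Kd came from fitting an independent binding model.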

[2] = biological target: Soluble human BCL2 (residues 1-218), lacking the C-terminal transmembrane helix (human, UniProt P10415 1-218); test: ITC
Sequence of Soluble human BCL2 (residues 1-218), lacking the C-terminal transmembrane helix (P10415 1-218): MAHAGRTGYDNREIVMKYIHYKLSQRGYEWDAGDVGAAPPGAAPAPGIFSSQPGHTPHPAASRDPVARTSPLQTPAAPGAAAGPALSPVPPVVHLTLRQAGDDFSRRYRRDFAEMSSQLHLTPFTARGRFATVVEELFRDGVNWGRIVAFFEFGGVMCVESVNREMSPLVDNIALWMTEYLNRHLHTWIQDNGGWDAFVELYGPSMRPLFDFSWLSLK

Sequence of human BCL2 (residues 1–218) (P10415 1-218): as above

Row | Binding to BCL2 (in words) [1] | dH [2] | further results | Molecule
1 | abolished | – | – | L116A: BECN1 BH3D-derived peptide with Ala substitution of L116 (DGGTMENLSRRAKVTGDLFDIMSGQT) [Mutant L116A]
2 | abolished | – | Binding to BCL2 (in words) ([1]; listed as DS BH3D): does not bind | G120E+D121A: BECN1 BH3D-derived peptide with double G120E+D121A substitution (DS) (DGGTMENLSRRLKVTEALFDIMSGQT)
3 | abolished | – | – | F123A: BECN1 BH3D-derived peptide with Ala substitution of F123 (DGGTMENLSRRLKVTGDLADIMSGQT) [Mutant F123A]
4 | abolished | – | – | L112A: BECN1 BH3D-derived peptide with Ala substitution of L112 (DGGTMENASRRLKVTGDLFDIMSGQT) [Mutant L112A]
5 | – | -4.25 ± 1.55 kcal/mol | Kd [2]: 10.4 ± 3.5 µM | DGGTMENLSRRLKVTGDLFDIMSGQT [human BECN1 BH3D peptide (residues 105-130)]
6 | – | -5.11 ± 1.1 kcal/mol | – | DGGTMENLSRRLQVTGDLFDIMSGQT (peptide, UniProt Q14457 105-130, looked up) [K117Q BECN1 BH3D peptide]
7 | – | -3.78 ± 0.693 kcal/mol | – | DGGTAENLSRRLKVTGDLFDIMSGQT (peptide, UniProt Q14457 105-130, looked up) [M109A BECN1 BH3D peptide]
